In the EternaBench riboswitch data:

Test system: MS2 coat protein
Assay: apparent Kd, MS2 coat protein; higher = weaker binding; RNA-MaP array; FMN 200 µM where present
Method in brief: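 Two titrations, one without ligand and one with constant ligand, were run with SNAP-549-labelled MS2 coat protein from 0.7 or 1.5 nM, doubling to 3 µM. The targets were designs transcribed by stalled E. coli RNA polymerase on Illumina sequencing-chip clusters, in 100 mM Tris-HCl pH 7.5, 80 mM KCl, 4 mM MgCl2, BSA, DTT, yeast tRNA and Tween-20. The apparent Kd is the median of filtered per-cluster binding-curve fits, with green signal normalised to red-channel RNA signal and control-cluster median Fmax.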

[1] = designed as: OFF switch for flavin mononucleotide, no ligand
[2] = ligand present: flavin mononucleotide, designed as: OFF switch for flavin mononucleotide
[3] = designed as: ON switch for flavin mononucleotide, no ligand
[4] = ligand present: flavin mononucleotide, designed as: ON switch for flavin mononucleotide

Sequence	apparent Kd [1] [nM]	apparent Kd [2] [nM]	apparent Kd [3] [nM]	apparent Kd [4] [nM]
GAUGGAAUAGUCAGGAUAUAAACGUCAGGAUAUGUUUAGAAGGGACAUGAGGAUCACCCAUGUUAAGAUAUGGU	29.9	87.6		
UGUGUGUGGGCAGGAUAUGCAUGAAUAUAUAUGAUGUAGUAUGAUGUAACAUGAGGAUCACCCAUGUAGAAGGGCCGGUGUAUG	133	133		
AAUUAUUAUUGAGGAUAUCGUAUUGAAACAAUACGAGAAGGCGGUAUAAACAUGAGGAUCACCCAUGUGAGCCUGAUGCUUAUG	28.4	58.9		
GAGCGGGAAACAUGAGGAUCACCCAUGUGAUGUAUCCUCACGUAGGAUAUGCACACGAGAAGUGUGCAGAAGGGCGACCCGGUC	1100	1260		
CAAUUUAUUACAGGAUAUACAAUACAAUGAUUAGUAGAAGGGUAUAAUACAUGAGGAUCACCCAUGUCAUGUGUCAUAAUAACC	35.8	23.9		
UGCAUGCUAGGAUAUACGAAACAUUAGGGUUCUUUGUGUGAACAUGAGGAUCACCCAUGUAGAAGGAGCGUGCU	151	38.5		
AUGAGGUUAGGAUAUACAUGAGGAUCACCCAUGUUGAAAGGUUAGGUAGGCGGAGCUGGUAGAAGGAACGGAGC	39.7	31.8		
CUGUUACAUGAGGAUCACCCAUGUCAGGAUAUUUCUAUAGCGUCCUGCCGACGCAUAGAAAGAAGGGAUGGUGA	48.6	83.8		
AAGGAGUCAGGAUAUGCUGCUCGUCACUUGCGUGAUGAGUAGCAGAAGGGACAUGAGGAUCACCCAUGUAAAGA	51.2	61.4		
ACACAUGAGGAUCACCCAUGUACUCGACACAUUCAUUGGGCACAGGAUAUACGGUGAAGUCUUUCGUAGAAGGGUGCUAGUGUG			84	18.4
GCUGACGAUGUAGGAUAUCUCGACGAUAAGUCGAGAGAAGGACAUGAGGAUCACCCAUGUAUCUCAACGUCAGCGAGGAAACUC	16.4	20.4		
GUGGCAUACCGAGGAUAUUCAUAUAAUAAAUAAACAUGAGGAUCACCCAUGUGGCGAAAGCCUUGGGAGAAGGCGGAAUGCUAC			574	38.2
GUCGAGUGAGGAUAUGGUGAGUAGUGCCUGAGCGCUGCUCACCAGAAGGCACAUGAGGAUCACCCAUGUAUGUC	13.7	20.7		
AUCCGACAUGAGGAUCACCCAUGUCAGGAUAUGGACUGACACCCAAAGGGUGGAGGAACCAGAAGGGACUGGGC	36	68.1		
GGCGAACGGGCUUACAUGAGGAUCACCCAUGUAGACUCAUGGUAGGAUAUGCUGAACAAAGUUCAGCAGAAGGGCCGGUGAGCU			86.6	46.3
CUUUUGUGAGGAUAUUAGUAGUAAAUAAAUAAAAUUACUAUUGAGAAGGCACAUGAGGAUCACCCAUGUUCCUC	31.4	182		
GUCAGCUCGUGAGGAUAUACAACACUGCUUCGGCAGUGUAUUAAGAUAACAUGAGGAUCACCCAUGUAGAAGGCACGAGCUGAU	5.58	8.48		
AAAAAAAAAGUAGAGGAUAUCCGAGUGGUAACAUGAGGAUCACCCAUGUGAAGAAAGGAAGAUGAGGAGAAGGCUACAAAAAAAAA			47.5	21.9
AGGAUCCUAUCAAGACAAAUGUACAUGAGGAUCACCCAUGUGCAGGAUAUAGCUAGUUACGGUGGCUAGAAGGGCACACCAAAA	6.72	14.3		

Sequence	apparent Kd [1] [nM]	apparent Kd [2] [nM]	apparent Kd [3] [nM]	apparent Kd [4] [nM]
CAAUAAGACACAGGAUAUCCAGACAGGGAAGAUGGAGAAGGGUGAUCAGAAAAGACAUGAGGAUCACCCAUGUCUCGUGCGAUG			631	282
AUGCUAGUGUGAGGAUAUACAUGAGGAUCACCCAUGUGUCCGAAGAACGGGACAUGACGUUCGUCGUAGAAGGUACAUUAGCAU	18.7	46.8		
CCUUUGAAGAUCCUAGAUUUCGACAUGAGGAUCACCCAUGUGCAGGAUAUCGUGCCAGUGAUGUGCGAGAAGGGCAGUCUCUGC	50.8	55		
GCAUGAGACUAAGGAUAUGAUGUACCUAUAUGUGACAUGAGGAUCACCCAUGUGGUAAGUAUGAUUCAGAAGGUAGAGACAUGC			33.7	21.3
CAACCGUUGCAGAAGGUUAAAUAAUUUCUCAUCUUGUUUACAUGAGGAUCACCCAUGUAUUUGUUGAAGGAUAUGCAAGUGUUG	8.58	8.21		
CCAUGGCAUGUAGGAUAUGUCUGACAAAGUCAGACAGAAGGACAUGAGGAUCACCCAUGUAAACCGAAAGGAACAUAGCCAUGG	6.54	7.3		
UUAUUUAUGCAAGGAUAUCAAUUAUAUAGACGUCCUACAUGAGGAUCACCCAUGUUUAGUUUUUUUGAGAAGGUGCAUUGUCGG			43.1	31.1
GGCCUGUUAGGAUAUUAGUAGUAGUCAGAAUAGACUAUUACUGAGAAGGAACAUGAGGAUCACCCAUGUUGGCC	16.5	19.3		
GUGUCUUGGGAGAAGGCCGAUAGCAAAGCUAUCGGAGGAUAUUCAUACCGGAAACGGACAUGAGGAUCACCCAUGUGGCACAAA			1130	36.8
AAAAAUGGAGGAUAUACAUGAGGAUCACCCAUGUGUGGCUAUACUAUGUGCUCUUCAGGUAGAAGGCCAAAAAA	42.6	201		
AAAUAUAAUGAGGAUAUCGUACUGGAUAUAGUGCGAGAAGGCAUUACAUGAGGAUCACCCAUGUUUUGUUGGGA	30.8	89.5		
GGAGAACAUGAGGAUCACCCAUGUGAGCGGUAGCUAGGAUAUGCGGGAAGGAAGAGAGAAGCAGAAGGAGUCGGUA			36.1	22.9
UGUCGGAUCAGAGGAUAUUACAUGAGGAUCACCCAUGUAUGAACCAAUAGCUGGAAACAGCAAUGUAAGAAGGCUGCUCCGACA	11.4	160		
GGUUGGCGAGGAUAUACAUGAGGAUCACCCAUGUGGUCCUGUGGCUGAUCUUGCCUUUGUAGAAGGCGCAAAUC	18.5	37.8		
GUCGAGUGAGGAUAUGGUGAGUAGUGCCUGAGCGCUGCUCACCAGAAGGCACAUGAGGAUCACCCAUGUAUAGC		29		
GGUGGACAUGAGGAUCACCCAUGUGAGGAUAUCGGCUAUCUACUCGCUGACGGUUGCUCGAGAAGGCACAUUGU	126	206		
GGUGGACAUGAGGAUCACCCAUGUGAGGAUAUCGGCCGGUUCGUGGUGGCUGGCCUCUCGAGAAGGCGCAUAGU	58.1	71.9		
UAUAAUCGAGGAUAUACAUGAGGAUCACCCAUGUGUUGCCGCGUGAUGUGUUUGUCAGGUAGAAGGCGAUUAUA	200	43.8		
GGUGUGAGGCAGGAUAUGCUAUAUGUUAGUAAUGCAGAAGGGUCUACAUGAGGAUCACCCAUGUGUGCGGUUGA	90.5	394		

Sequence	apparent Kd [1] [nM]	apparent Kd [2] [nM]	apparent Kd [3] [nM]	apparent Kd [4] [nM]
GUAGCAUACGGAGGAUAUCCAUACCGGAAACGGACAUGAGGAUCACCCAUGUGGCGAAAGCCUUGGGAGAAGGCCGUAUGCUAC			4.63	3.67
AGUCUGUGGCAACUAUCCUCACAUGAGGAUCACCCAUGUAGGGAGGAUAUGCAUUUAAAGAAGUGGCAGAAGGCCCUACACGGA	83.2	32.1		
AUGCCUUAUGUAGGAUAUGCAUAGAGUUGCUAUGCAGAAGGACAUGAGGAUCACCCAUGUAUGUAUACCUUACAUAUCUGGCAU	8.34	30.8		
GUCAGCUCGUGAGGAUAUACAACACUGCUUCGGCCGUGUAUUAAGAUCACAUGAGGAUCACCCAUGUAGAAGGCACGAGCUGAU	13.6	228		
UUAUUACGAGGAUAUCGUUUUUAUCACAUGAGGAUCACCCAUGUUGUUUAUGUUUCGUUUCGAGAAGGCGUUUGUU	27.6	19.9		
GUGGUCAGACAUGAGGAUCACCCAUGUGGAAUAAAUAACGAACAGGAUAUGCAAUAUAGGAUAUAGUAGAAGGGUUGAUUGGUG			104	138
AACAGGACAGGAUAUACAUGAGGAUCACCCAUGUGAGAAUUAAGCAGCGUACCACACAGUAGAAGGGUCAUGGA	46.7	40		
AAAAAGGUAGGAUAUACGAGGAGAAAUAAUAAAUAAAUAAAACAUGAGGAUCACCCAUGUAGAAGGACCAAAAA	26.1	26.8		
ACUCGGAGCUGGCGACAGAAGACAUGAGGAUCACCCAUGUAGAGAAGGAGCCCUGGGACCGGUGGCUAGGAUAUUUACAUCGGU	6.9	12.3		
GGUAGACAUGAGGAUCACCCAUGUGAGGAUAUCGUCAUAGAUGCAAAAGCAUCUAUGACGAGAAGGUACAUGCC	33.1	34.3		
UUGGAGUACGUAGGAUAUGUAGGAUAUUCCUACAUGAGGAUCACCCAUGUAUGAAUGGAAGAAGGACAGAAGGACGUGCUCCAU			19.8	13.9
GCAGCACAAUAUUACAUGAGGAUCACCCAUGUCGAUUGUUAUGAGGAUAUGCAUCGUAUGAAGUUGCAGAAGGCAUUGUGCUGC			9.4	6.09
GUAGUGUAUGUAGGAUAUGUGAAGCAAAGCUUCACAGAAGGACAUGAGGAUCACCCAUGUAUUGCAGUCUGCAAUCAGACUGCU	43.4	152		
UUUGCAUACCGAGGAUAUUCAUAUAAUAAAUAAACAUGAGGAUCACCCAUGUGGCGAAAGCCUAGGGAGAAGGCGGAAUGCUUU			162	30.1
AACUUCCCGUCAGGAUAUCGCCGUAGGUCCUCGGGUCUCGCCGUCAUACAUGAGGAUCACCCAUGUGAGAAGGGACGGGAUUCA	21.8	117		
CGCAACUUUUCUCAUGUAAACAUGAGGAUCACCCAUGUAAUGAGAAGGAGGAGAAAGAGAGAAUCCUAGGAUAUCAGAGUUGCG	6.29	6.53		
GUCGGAUGUAUAGGAUAUCGACUGGAUAACAGUCGAGAAGGAUACAUGAGGAUCACCCAUGUAAUAAUAAUAAUAAUAACCGAC	12.8	24.6		
AAUAACAGAGGAUAUACUAUUUUAUGUAUUUAUUAUUUUAAACAUGAGGAUCACCCAUGUAGAAGGCUGAUUAA	28.1	30.4		
